Data from ChEMBL document CHEMBL4196214, “Inhibition of p53-Murine Double Minute 2 (MDM2) Interactions with 3,3'-Spirocyclopentene Oxindole Derivatives” (J Med Chem, 2018).
Activity calls are given as the source filed them. The rule behind the calls is not given here.

Assays:
[1] = target: Tumour suppressor p53/oncoprotein Mdm2 (Homo sapiens, UniProt Q00987); assay: Inhibition of human MDM2 (1 to 125 residues) and p53 (unknown origin) interaction pre-incubated for 20 mins before peptide-2-biot addition and measured after 3 hrs by HTRF assay; format: protein assay
SJSA-1 = assay: Antiproliferative activity against human SJSA1 cells expressing wild type p53 incubated for 72 hrs by MTS assay; format: functional, cell-based; settings: SJSA-1, 72 h
In short: (§1)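 Cells treated with compound for 72 h; IC50 fitted to polynomial curves from three separate experiments, reported as average with standard deviation. HCT116 p53 −/− is an isogenic p53 knockout line. H1299 carries a homozygous partial deletion of the p53 gene and expresses no p53 protein.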

HCT-116 [2] = assay: Antiproliferative activity against human HCT116 cells expressing wild type p53 incubated for 72 hrs by MTS assay; format: functional, cell-based; settings: HCT-116, 72 h; in short: as §1
HCT-116 [3] = assay: Antiproliferative activity against p53 -/- human HCT116 cells incubated for 72 hrs by MTS assay; format: functional, cell-based; settings: HCT-116, 72 h; in short: as §1
NCI-H1299 = assay: Antiproliferative activity against p53 -/- human NCI-H1299 cells incubated for 72 hrs by MTS assay; format: functional, cell-based; settings: NCI-H1299, 72 h; in short: as §1
[4] = target: T1, Tumour suppressor p53/oncoprotein Mdm2 (Homo sapiens) (UniProt P04637+Q00987); assay: Inhibition of MDM2/p53 interaction in human HCT116 cells expressing wild type p53 assessed as increase in p53 activation at 10 uM incubated for 6 hrs by Western blot method; format: cell-based
In short: (§2)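 HCT116 cells, p53 +/+ and isogenic p53 −/−, treated with compound at 10 μM for 6 h. Lysates probed by Western blot for p53, MDM2 and p21 protein levels. Actin served as the loading control.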

[5] = target: T1, Tumour suppressor p53/oncoprotein Mdm2 (Homo sapiens); assay: Inhibition of MDM2/p53 interaction in human HCT116 cells expressing wild type p53 assessed as increase in MDM2 protein levels at 10 uM incubated for 6 hrs by Western blot method; format: cell-based; in short: as §2
[6] = target: T1, Tumour suppressor p53/oncoprotein Mdm2 (Homo sapiens); assay: Inhibition of MDM2/p53 interaction in human HCT116 cells expressing wild type p53 assessed as increase in p21 protein levels at 10 uM incubated for 6 hrs by Western blot method; format: cell-based; in short: as §2
[7] = target: T1, Tumour suppressor p53/oncoprotein Mdm2 (Homo sapiens); assay: Inhibition of MDM2/p53 interaction in human HCT116 cells deficient in p53 assessed as increase in p53 activation at 10 uM incubated for 6 hrs by Western blot method; format: cell-based; in short: as §2
[8] = target: T1, Tumour suppressor p53/oncoprotein Mdm2 (Homo sapiens); assay: Inhibition of MDM2/p53 interaction in human HCT116 cells deficient in p53 assessed as increase in MDM2 protein levels at 10 uM incubated for 6 hrs by Western blot method; format: cell-based; in short: as §2
[9] = target: T1, Tumour suppressor p53/oncoprotein Mdm2 (Homo sapiens); assay: Inhibition of MDM2/p53 interaction in human HCT116 cells deficient in p53 assessed as increase in p21 protein levels at 10 uM incubated for 6 hrs by Western blot method; format: cell-based; in short: as §2

T1 sequence (P04637 whole entry, looked up): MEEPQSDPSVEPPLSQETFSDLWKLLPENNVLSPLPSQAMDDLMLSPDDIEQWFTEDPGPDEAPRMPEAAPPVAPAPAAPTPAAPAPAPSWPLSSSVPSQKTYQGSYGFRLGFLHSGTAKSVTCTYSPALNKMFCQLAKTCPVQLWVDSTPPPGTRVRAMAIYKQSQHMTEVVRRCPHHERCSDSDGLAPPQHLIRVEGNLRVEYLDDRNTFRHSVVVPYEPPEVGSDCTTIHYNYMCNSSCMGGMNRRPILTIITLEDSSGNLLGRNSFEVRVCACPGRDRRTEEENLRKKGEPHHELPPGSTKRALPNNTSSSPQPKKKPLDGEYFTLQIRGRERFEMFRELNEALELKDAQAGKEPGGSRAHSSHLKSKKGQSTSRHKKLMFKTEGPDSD
T1 sequence (Q00987 whole entry, looked up): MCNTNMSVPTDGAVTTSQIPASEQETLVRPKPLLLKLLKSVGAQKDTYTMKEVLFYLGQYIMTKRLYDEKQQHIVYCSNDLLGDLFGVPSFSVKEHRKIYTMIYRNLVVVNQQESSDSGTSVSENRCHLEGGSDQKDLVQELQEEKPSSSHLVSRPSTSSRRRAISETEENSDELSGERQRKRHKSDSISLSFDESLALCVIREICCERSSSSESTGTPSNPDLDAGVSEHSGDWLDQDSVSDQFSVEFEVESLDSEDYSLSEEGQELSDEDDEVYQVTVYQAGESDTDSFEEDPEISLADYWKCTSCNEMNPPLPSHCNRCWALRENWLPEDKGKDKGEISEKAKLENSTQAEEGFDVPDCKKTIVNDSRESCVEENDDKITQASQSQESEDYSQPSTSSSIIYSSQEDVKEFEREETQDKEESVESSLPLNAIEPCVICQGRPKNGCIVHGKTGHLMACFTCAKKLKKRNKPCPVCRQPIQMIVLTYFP
Tumour suppressor p53/oncoprotein Mdm2, sequence (P04637 whole entry, the tested form may be a part): as the sequence (P04637 whole entry, looked up) above
Tumour suppressor p53/oncoprotein Mdm2, sequence (Q00987 whole entry, the tested form may be a part): as the sequence (Q00987 whole entry, looked up) above

In the case of `CC(C)(C)C[C@@H]1C=C(C(=O)NCCN2CCOCC2)[C@@H](c2cccc(Cl)c2F)[C@]12C(=O)Nc1cc(Cl)ccc12` (racemic), the IC50 [1] is reported as 3380 nM.
For `CC(C)(C)C[C@H]1C=C(C(=O)NCCN2CCOCC2)[C@H](c2cccc(Cl)c2F)[C@]12C(=O)Nc1cc(Cl)ccc12` (racemic), the IC50 [1] was 739 nM.
For `CC(C)(C)C[C@@H]1C=C(C(=O)Nc2ccc(C(=O)O)cc2)[C@H](c2cccc(Cl)c2F)[C@]12C(=O)Nc1cc(Cl)ccc12` (racemic), the IC50 [1] was 350 nM.
`CC(C)(C)C[C@@H]1C=C(C(=O)N[C@H]2CC[C@H](O)CC2)[C@H](c2cccc(Cl)c2F)[C@]12C(=O)Nc1cc(Cl)ccc12` (racemic) gave an IC50 [1] of 619 nM.
`CC(C)(C)C[C@@H]1C=C(C(=O)N[C@H]2C[C@@](C)(O)C2)[C@H](c2cccc(Cl)c2F)[C@]12C(=O)Nc1cc(Cl)ccc12` (racemic) gave an IC50 [1] of 1260 nM.
In the case of `CC(C)(C)C[C@H]1C=C(C(=O)NCCN2CCOCC2)[C@@H](c2cccc(Cl)c2F)[C@]12C(=O)Nc1cc(Cl)ccc12` (racemic), the IC50 [1] is reported as 3680 nM.
Compound `CC(C)(C)C[C@@H]1C=C(C(=O)NCCN2CCOCC2)[C@H](c2cccc(Cl)c2F)[C@]12C(=O)Nc1cc(Cl)ccc12` (racemic) has an IC50 [1] of 33 nM, an IC50 (SJSA-1) of 7500 nM and an IC50 (HCT-116 [2]) of 4840 nM. The IC50 (HCT-116 [3]) was over 20000 nM and the IC50 (NCI-H1299) was over 20000 nM.
With `CC(C)(C)C[C@@H]1C=C(C(=O)O)[C@H](c2cccc(Cl)c2F)[C@]12C(=O)Nc1cc(Cl)ccc12` (racemic) the IC50 [1] was 10.1 nM, the IC50 (SJSA-1) was 7440 nM and the IC50 (HCT-116 [2]) was 10500 nM. For the same compound, the IC50 (HCT-116 [3]) was over 20000 nM and the IC50 (NCI-H1299) was over 20000 nM.
`CC(C)(C)CC1C=C(C(=O)O)C(c2cccc(Cl)c2F)C12C(=O)Nc1cc(Cl)ccc12` (single isomer, unassigned; (+)) [listing 1 of 2 here] gave an IC50 [1] of 3.1 nM, an IC50 (SJSA-1) of 7800 nM and an IC50 (HCT-116 [2]) of 11600 nM. It also gave an IC50 (HCT-116 [3]) of over 20000 nM and an IC50 (NCI-H1299) of over 20000 nM.
`CC(C)(C)CC1C=C(C(=O)Nc2ccc(C(=O)O)cc2)C(c2cccc(Cl)c2F)C12C(=O)Nc1cc(Cl)ccc12` (single isomer, unassigned; (+)) was tested, and the IC50 [1] was 655 nM.
In the case of `CC(C)(C)CC1C=C(C(=O)NC2CC(C)(O)C2)C(c2cccc(Cl)c2F)C12C(=O)Nc1cc(Cl)ccc12` (single isomer, unassigned; (+)), the IC50 [1] is reported as 712 nM.
Compound `CC(C)(C)CC1C=C(C(=O)NCCN2CCOCC2)C(c2cccc(Cl)c2F)C12C(=O)Nc1cc(Cl)ccc12` (single isomer, unassigned; (+)) [listing 1 of 2 here] has an IC50 [1] of 23.7 nM, an IC50 (SJSA-1) of 960 nM and an IC50 (HCT-116 [2]) of 2920 nM. For the same compound, the IC50 (HCT-116 [3]) was over 20000 nM and the IC50 (NCI-H1299) was 9730 nM.
`CC(C)(C)CC1C=C(C(=O)NC2CCC(O)CC2)C(c2cccc(Cl)c2F)C12C(=O)Nc1cc(Cl)ccc12` (single isomer, unassigned; (+)) gave an IC50 [1] of 303 nM.
For `CC(C)(C)CC1C=C(C(=O)NCCN2CCOCC2)C(c2cccc(Cl)c2F)C12C(=O)Nc1cc(Cl)ccc12` (single isomer, unassigned; (+)) [listing 2 of 2 here], the inhibition [4] was “Active”, the inhibition [5] was “Active” and the inhibition [6] was “Active”. The inhibition [7] was “inactive”, the inhibition [8] was “inactive” and the inhibition [9] was “inactive”.
`CC(C)(C)CC1C=C(C(=O)O)C(c2cccc(Cl)c2F)C12C(=O)Nc1cc(Cl)ccc12` (single isomer, unassigned; (+)) [listing 2 of 2 here] was tested, and the inhibition [4] was “Active”, the inhibition [5] was “Active” and the inhibition [6] was “Active”. For the same compound, the inhibition [7] was “inactive”, the inhibition [8] was “inactive” and the inhibition [9] was “inactive”.
`CC(C)(C)CC1C=C(C(=O)Nc2ccc(C(=O)O)cc2)C(c2cccc(Cl)c2F)C12C(=O)Nc1cc(Cl)ccc12` (single isomer, unassigned; (-)) gave an IC50 [1] of 1040 nM.
In the case of `CC(C)(C)CC1C=C(C(=O)NC2CC(C)(O)C2)C(c2cccc(Cl)c2F)C12C(=O)Nc1cc(Cl)ccc12` (single isomer, unassigned; (-)), the IC50 [1] is reported as 3030 nM.
In the case of `CC(C)(C)CC1C=C(C(=O)NCCN2CCOCC2)C(c2cccc(Cl)c2F)C12C(=O)Nc1cc(Cl)ccc12` (single isomer, unassigned; (-)), the IC50 [1] is reported as 1140 nM.
Work on `CC(C)(C)CC1C=C(C(=O)NC2CCC(O)CC2)C(c2cccc(Cl)c2F)C12C(=O)Nc1cc(Cl)ccc12` (single isomer, unassigned; (-)) yielded an IC50 [1] of 3720 nM.
For `CC(C)(C)CC1C=C(C(=O)O)C(c2cccc(Cl)c2F)C12C(=O)Nc1cc(Cl)ccc12` (stereo in doubt; (-)-8'), the IC50 [1] was 538 nM.
`COc1ccc(C2=N[C@@H](c3ccc(Cl)cc3)[C@@H](c3ccc(Cl)cc3)N2C(=O)N2CCNC(=O)C2)c(OC(C)C)c1` [NUTLIN-3] was tested, and the IC50 (SJSA-1) was 1440 nM, the IC50 (HCT-116 [2]) was 1300 nM and the IC50 (HCT-116 [3]) was over 20000 nM. For the same compound, the IC50 (NCI-H1299) was 10400 nM.
